Measured values from ChEMBL document CHEMBL1268807, “Discovery of small molecule inhibitors of the PH domain leucine-rich repeat protein phosphatase (PHLPP) by chemical and virtual screening” (J Med Chem, 2010).
Blank lines part the entries; values can stand above or below the molecule they belong to. Activity calls are given as the source filed them. The calls are words filed in the database; no cut-off is given here.

Legend:
HT-29 (Homo sapiens) = experiment: Inhibition of PHLPP in human HT29 cells assessed as increase of phosphorylation of Akt on Ser 473 at 100 to 250 uM after 24 hrs by immunoblotting relative to control
[1] = Inhibition of PHLPP in human […] cells assessed as increase of phosphorylation of GSK3 alpha/beta on Ser21/9 at 100 to 250 uM after 24 hrs by immunoblotting; format: cell-based
Method in brief: (§1)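 HT29 colon cells kept in DMEM with 5% FBS were given compounds (100 or 250 μM, DMSO vehicle) for 24 h, then lysed on ice. […] Densitometry normalized to actin and expressed relative to control lanes; three experiments, mean ± SEM.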

[2] = biological target: T1, PH domain leucine-rich repeat-containing protein phosphatase 2 (Homo sapiens, UniProt Q6ZVD8); experiment: Inhibition of PHLPP2 phosphatase domain expressed in Escherichia coli
T1 sequence (Q6ZVD8 whole entry): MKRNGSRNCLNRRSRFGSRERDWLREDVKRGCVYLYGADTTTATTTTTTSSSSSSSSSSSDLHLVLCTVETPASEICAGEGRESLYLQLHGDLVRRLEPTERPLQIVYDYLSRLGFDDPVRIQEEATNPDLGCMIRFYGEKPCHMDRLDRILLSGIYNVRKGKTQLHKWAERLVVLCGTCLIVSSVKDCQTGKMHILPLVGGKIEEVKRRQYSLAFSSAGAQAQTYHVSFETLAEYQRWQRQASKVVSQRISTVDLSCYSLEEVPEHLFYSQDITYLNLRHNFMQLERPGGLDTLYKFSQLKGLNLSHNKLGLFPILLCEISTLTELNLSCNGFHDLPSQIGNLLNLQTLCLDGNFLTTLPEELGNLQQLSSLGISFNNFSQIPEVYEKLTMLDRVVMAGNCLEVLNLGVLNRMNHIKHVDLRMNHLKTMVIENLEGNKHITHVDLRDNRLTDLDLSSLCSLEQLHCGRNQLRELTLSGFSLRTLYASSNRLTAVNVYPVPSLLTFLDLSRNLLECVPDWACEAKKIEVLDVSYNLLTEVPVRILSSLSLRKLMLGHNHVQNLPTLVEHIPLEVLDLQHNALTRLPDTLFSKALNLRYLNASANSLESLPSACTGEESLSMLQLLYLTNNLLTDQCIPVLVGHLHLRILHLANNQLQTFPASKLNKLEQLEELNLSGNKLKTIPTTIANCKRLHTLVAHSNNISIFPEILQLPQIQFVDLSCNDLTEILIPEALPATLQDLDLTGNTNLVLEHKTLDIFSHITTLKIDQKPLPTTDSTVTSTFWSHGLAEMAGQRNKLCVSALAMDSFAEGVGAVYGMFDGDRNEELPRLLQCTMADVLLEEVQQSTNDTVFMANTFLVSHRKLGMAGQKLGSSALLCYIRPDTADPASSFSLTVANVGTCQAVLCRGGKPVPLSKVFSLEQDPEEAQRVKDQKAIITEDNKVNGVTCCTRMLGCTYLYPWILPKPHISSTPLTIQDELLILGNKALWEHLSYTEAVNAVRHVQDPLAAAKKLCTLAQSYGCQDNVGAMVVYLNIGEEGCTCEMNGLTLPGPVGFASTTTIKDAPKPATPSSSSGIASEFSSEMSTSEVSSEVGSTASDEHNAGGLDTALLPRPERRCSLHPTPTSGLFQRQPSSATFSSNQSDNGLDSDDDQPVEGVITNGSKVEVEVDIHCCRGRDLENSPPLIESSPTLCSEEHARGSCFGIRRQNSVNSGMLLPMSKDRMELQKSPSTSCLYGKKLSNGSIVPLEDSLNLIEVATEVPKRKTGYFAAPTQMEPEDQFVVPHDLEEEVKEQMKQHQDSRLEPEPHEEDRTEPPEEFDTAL
Method in brief: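 A405 was followed over time, slope taken, no-enzyme background subtracted. Inhibitor at seven concentrations versus DMSO (100%); fit to eq 1, IC50 = −C0 ln(1/2).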

[3] = Inhibition of PHLPP in human […] cells assessed as increase of phosphorylation of FoxO1/3alpha on Thr 24/32 at 100 to 250 uM after 24 hrs by immunoblotting; format: cell-based
Method in brief: as §1

HT20 [4] = experiment: Inhibition of PHLPP in human […] cells assessed as increase of phosphorylation of GSK3 alpha/beta on Ser21/9 at 100 uM after 24 hrs by immunoblotting; format: cell-based
Method in brief: as §1

HT20 [5] = experiment: Inhibition of PHLPP in human […] cells assessed as increase of phosphorylation of Akt on Ser 473 at 100 uM after 24 hrs by immunoblotting; format: cell-based
Method in brief: as §1

HT20 [6] = experiment: Inhibition of PHLPP in human […] cells assessed as increase of phosphorylation of FoxO1/3alpha on Thr 24/32 at 100 uM after 24 hrs by immunoblotting; format: cell-based
Method in brief: as §1

HT20 [7] = experiment: Inhibition of PHLPP in human […] cells assessed as increase of phosphorylation of Akt on Ser 473 at 100 to 250 uM after 24 hrs by immunoblotting relative to control; format: cell-based
Method in brief: as §1

[8] = Inhibition of protein phosphatase 1 at 100 uM
Method in brief: (§2)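 PP1, PP2B or PP2Cα phosphatase domain with 8 mM pNPP in each enzyme's optimal buffer. Compound added; activity taken from A405 and expressed relative to DMSO control. At least three experiments, mean ± SEM.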

COS-7 [9] = experiment: Induction of apoptosis assessed as basal level of apoptotic cells in african green monkey COS7 cells at 50 uM after 24 hrs by trypan blue exclusion assay
[10] = Inhibition of protein phosphatase 1 at 10 uM
Method in brief: as §2

[11] = Inhibition of PHLPP expressed in 24 hrs serum starved Cos7 cells assessed as increase of Akt phosphorylation after 30 mins by immunoblotting; conditions: COS-7
COS-7 [12] = experiment: Inhibition of PHLPP expressed in 24 hrs serum starved Cos7 cells assessed as half maximal increase of phosphorylation of Akt substrate after 30 mins by immunoblotting; format: cell-based; conditions: in the assay text read “after 35 mins” for “after 30 mins”
Method in brief: (§3)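 COS 7 cells serum-starved 24 h in serum-free DMEM, then exposed 35 min at 37 °C to inhibitor over 4−400 or 3−300 μM; DMSO control. Lysates were immunoblotted for pSer473, pThr308, phospho-Akt-substrate motif, and actin. Densitometry normalized to actin and to DMSO (set to 1), fit to eq 2; four separate experiments, mean ± SEM.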

[13] = biological target: T2, Protein phosphatase 1A (Homo sapiens) (UniProt P35813); experiment: Inhibition of PP2Calpha at 10 uM
T2 sequence (whole entry): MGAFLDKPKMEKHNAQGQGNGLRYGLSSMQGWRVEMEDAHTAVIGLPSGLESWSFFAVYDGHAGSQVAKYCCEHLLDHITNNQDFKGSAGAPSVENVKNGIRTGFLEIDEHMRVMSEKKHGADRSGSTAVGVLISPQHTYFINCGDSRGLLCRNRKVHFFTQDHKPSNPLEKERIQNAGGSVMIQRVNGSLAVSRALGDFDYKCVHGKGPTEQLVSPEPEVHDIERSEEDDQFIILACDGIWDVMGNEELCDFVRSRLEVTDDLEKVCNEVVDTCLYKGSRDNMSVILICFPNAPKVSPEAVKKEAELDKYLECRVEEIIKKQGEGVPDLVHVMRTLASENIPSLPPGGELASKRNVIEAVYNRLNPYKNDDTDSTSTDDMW
Method in brief: as §2

[14] = biological target: T3, PH domain leucine-rich repeat-containing protein phosphatase 2 (Homo sapiens) (UniProt Q6ZVD8); conditions: 10 uM
T3 sequence (whole entry): T1 sequence (Q6ZVD8 whole entry)

COS-7 [15] = experiment: Inhibition of PHLPP expressed in 24 hrs serum starved Cos7 cells assessed as half maximal increase of phosphorylation on Thr308 after 30 mins by immunoblotting; format: cell-based; conditions: in the assay text read “after 35 mins” for “after 30 mins”
Method in brief: as §3

[16] = biological target: Serine/threonine protein phosphatase PP2B-alpha catalytic subunit (Homo sapiens) (UniProt P16298); experiment: Inhibition of protein phosphatase 2B at 10 uM
Method in brief: as §2

[17] = biological target: T2, Protein phosphatase 1A (Homo sapiens); experiment: Inhibition of PP2Calpha at 100 uM
Method in brief: as §2

HT-29 = experiment: Cytotoxicity against human HT-29 cells at 100 uM after 24 hrs; format: cell-based; conditions: ht-29, 24 h

Compound: Cc1ccc(/N=N/c2c(N)c(C)cc(/N=N/c3ccc(/N=N/c4ccc(O)c(C(=O)O)c4)cc3)c2N)c(S(=O)(=O)O)c1
inhibition (HT-29 (Homo sapiens)): Active

Compound: Cc1cc(/N=N/c2ccc(/N=N/c3ccc(O)c(C(=O)O)c3)cc2)c(N)cc1N
inhibition [1]: Active | inhibition (HT-29 (Homo sapiens)): Active | IC50 [2]: 3.75 µM | inhibition [3]: Active

Compound: COc1ccc(NCc2c(O)ccc3ccccc23)cc1
inhibition (HT20 [4]): Active | inhibition (HT20 [5]): inactive | inhibition (HT20 [6]): Active

Compound: CC(=O)Nc1ccc(Nc2cc(S(=O)(=O)O)c(N)c3c2C(=O)c2ccccc2C3=O)cc1
inhibition (HT-29 (Homo sapiens)): Active

Compound: O=C(O)c1cc(/N=N/c2ccc(S(=O)(=O)Nc3nccs3)cc2)ccc1O
inhibition (HT-29 (Homo sapiens)): Active

Compound: O=C(O)c1c(O)c(/N=N/c2ccc(S(=O)(=O)Nc3nccs3)cc2)cc2ccccc12
inhibition (HT-29 (Homo sapiens)): Active

Compound: Nc1cc(N)c(/N=N/c2ccc(S(=O)(=O)O)cc2)cc1/N=N/c1ccc(-c2ccc(/N=N/c3ccc(O)c(C(=O)O)c3)cc2)cc1
inhibition (HT-29 (Homo sapiens)): Active

Compound: S=C(Nc1ccc2cn[nH]c2c1)Nc1ccc2cn[nH]c2c1
inhibition (HT-29 (Homo sapiens)): Active

Compound: CS(=O)(=O)c1cc2cc(Nc3ccccc3)ccc2c(O)c1/N=N/c1ccc(-c2ccc(/N=N/c3ccc(O)c(C(=O)O)c3)cc2)cc1
inhibition (HT-29 (Homo sapiens)): Active

Compound: C[C@]12CC[C@H]3[C@@H](CCC4=CC(=O)CC[C@@]43C)[C@@H]1CC[C@@H]2C(=O)COS(=O)(=O)c1ccc(Br)cc1
inhibition (HT20 [7]): Active

Compound: Cc1cc(-c2ccc(/N=N/c3c(S(=O)(=O)O)cc4cc(S(=O)(=O)O)cc(N)c4c3O)c(C)c2)ccc1/N=N/c1cc(S(=O)(=O)O)c2ccccc2c1O
inhibition (HT-29 (Homo sapiens)): Active

Compound: Nc1cc(S(=O)(=O)O)cc2cc(S(=O)(=O)O)c(/N=N/c3ccc(S(=O)(=O)c4ccc(/N=N/c5c(O)ccc6cccc(S(=O)(=O)O)c56)cc4)cc3)c(O)c12
inhibition (HT-29 (Homo sapiens)): Active

Compound: COc1cc(/N=N/c2ccc(S(=O)(=O)O)cc2)ccc1/N=N/c1ccc(O)c(C(=O)O)c1
inhibition (HT-29 (Homo sapiens)): Active

Compound: CS(=O)(=O)c1cc2ccc(Nc3ccccc3)cc2c(O)c1/N=N/c1ccc(-c2ccc(/N=N/c3ccc(O)c(C(=O)O)c3)cc2)cc1
inhibition (HT-29 (Homo sapiens)): Active

Compound: CS(=O)(=O)c1ccc2c(/N=N/c3ccc(-c4ccc(/N=N/c5ccc(N)c6cc(S(=O)(=O)O)ccc56)cc4)cc3)ccc(N)c2c1
inhibition (HT-29 (Homo sapiens)): Active

Compound: NS(=O)(=O)c1ccc(/N=N/c2ccc(O)c(C(=O)O)c2)cc1
inhibition (HT-29 (Homo sapiens)): Active

Compound: COc1cc(-c2ccc(/N=N/c3c(S(=O)(=O)O)cc4cc(N)ccc4c3O)c(OC)c2)ccc1/N=N/c1cc(S(=O)(=O)O)c2ccccc2c1O
inhibition (HT-29 (Homo sapiens)): Active

Compound: Cc1cc(/N=N/c2ccc(/N=N/c3ccc(S(=O)(=O)O)cc3)cc2)cc(C(=O)O)c1O
inhibition (HT-29 (Homo sapiens)): Active

Compound: NS(=O)(=O)c1ccc(/N=N/c2ncccc2O)cc1
inhibition (HT-29 (Homo sapiens)): Active

Compound: Nc1nc(SCc2ccccc2)c2ncn(Cc3ccccc3)c2n1
inhibition (HT-29 (Homo sapiens)): Active

Compound: O=C1c2ccccc2-c2cc([N+](=O)[O-])c([N+](=O)[O-])cc21
inhibition (HT-29 (Homo sapiens)): Active

Compound: O=S(=O)(O)c1ccc(-c2nnc(-c3ccccn3)nc2-c2ccc(S(=O)(=O)O)o2)o1
inhibition (HT-29 (Homo sapiens)): Active

Compound: O=C(O)c1c(O)c(/N=N/c2ccc(S(=O)(=O)Nc3ccccn3)cc2)cc2ccccc12
inhibition (HT-29 (Homo sapiens)): Active

Compound: COc1ccc2nc3cc(Cl)ccc3c(Nc3ccc(C(=O)O)c(O)c3)c2c1
inhibition (HT-29 (Homo sapiens)): Active

IC50 [2]: 10 µM
Compound: O=C(O)C1CCCCC1c1c2ccc(=O)c(O)c-2oc2c(O)c(O)ccc12 (centres undefined)
inhibition (HT-29 (Homo sapiens)): Active

Compound: CN(C)c1ccc(C(c2ccc(N(C)C)cc2)c2ccc([N+](=O)[O-])cc2)cc1
inhibition (HT-29 (Homo sapiens)): Active

Compound: CN(C)CCOC(=O)c1ccc(N)cc1
inhibition (HT-29 (Homo sapiens)): Active

Compound: Nc1c(S(=O)(=O)O)cc(Nc2cccc(S(N)(=O)=O)c2)c2c1C(=O)c1ccccc1C2=O
inhibition [1]: Active | inhibition (HT-29 (Homo sapiens)): Active | inhibition [8]: 50% | basal apoptotic cells (COS-7 [9]): 12% | inhibition [10]: inactive | IC50 [11]: 30 µM | inhibition [3]: Active | Activity (COS-7 [12]): 36.4 µM | inhibition [13]: inactive | inhibition [14]: 80% | Activity (COS-7 [15]): 132 µM | inhibition [16]: inactive | inhibition [17]: 50%

Compound: COc1cc(NCCC2CCCCN2)c2ncccc2c1 (centres undefined)
Activity (HT-29): Toxic | inhibition [1]: Active | inhibition (HT-29 (Homo sapiens)): Active | inhibition [3]: Active

Compound: Nc1c(/N=N/c2ccc(-c3ccc(/N=N/c4cc(S(=O)(=O)O)c5ccccc5c4N)cc3)cc2)cc(S(=O)(=O)O)c2ccccc12
inhibition (HT-29 (Homo sapiens)): Active

Compound: COc1ccc2nc3cc(Cl)ccc3c(Nc3ccc(C(=O)O)cc3)c2c1
inhibition [1]: Active | inhibition (HT-29 (Homo sapiens)): Active | inhibition [3]: Active
